Experiments:
[1] = system: L1210; assay: Cytotoxicity evaluated against L1210 cells.; type: functional, cell-based; conditions: Mus musculus
[2] = system: P388; assay: Cytotoxicity evaluated against P388 cells.; type: functional, cell-based; conditions: Mus musculus
[3] = species on record: Homo sapiens; assay: Cytotoxicity evaluated against human tumor.; type: functional
Procedure, shortened: (§1)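 NCI panel of about 55 human tumor cell lines covering leukemia, melanoma, non-small-cell lung, colon, CNS, ovarian, renal, prostate and breast cancers, with some compounds tested on small-cell lung instead of prostate and breast.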

[4] = species on record: Homo sapiens; assay: Cytotoxicity evaluated against human tumor; type: functional; procedure, shortened: as §1
[5] = system: Mus musculus; assay: Percentage increase in the median time in days for the COLO 205 treated tumor to reach a certain size compared to controls at the dose of 16.8 mg/kg; type: functional
Procedure, shortened: (§2)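 Human tumor xenografts passaged in athymic mice, tested by the NCI Developmental Therapeutics Program. %ILS is the percentage increase in median days for treated tumors to reach a set size versus untreated controls.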

[6] = system: Mus musculus; assay: Percentage increase in the median time in days for the KM12 treated tumor to reach a certain size compared to controls at the dose of 25 mg/kg; type: functional; procedure, shortened: as §2
[7] = system: Mus musculus; assay: Optimal value of the percentage reduction of the median treated KM12 tumor weight compared to the median control tumor weight at the dose of 16.8 mg/kg; type: functional
Procedure, shortened: (§3)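 The NCI Developmental Therapeutics Program passaged human tumor xenografts in athymic mice. % T/C is the optimal ratio of median treated to median control tumor weight. Tumor-growth delay (% ILS) was the increase in median days for treated tumors to reach a set size compared with controls.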

[8] = system: Mus musculus; assay: Percentage increase in the median time in days for the CAKI-1 treated tumor to reach a certain size compared to controls at the dose of 16.8 mg/kg; type: functional; procedure, shortened: as §2
[9] = system: Mus musculus; assay: Optimal value of the percentage reduction of the median treated CAKI-1 tumor weight compared to the median control tumor weight at the dose of 16.8 mg/kg; type: functional; procedure, shortened: as §3
[10] = system: Mus musculus; assay: Optimal value of the percentage reduction of the median treated COLO 205 tumor weight compared to the median control tumor weight at the dose of 16.8 mg/kg; type: functional; procedure, shortened: as §3
[11] = system: Mus musculus; assay: Percentage increase in the median time in days for the NCI-H522 treated tumor to reach a certain size compared to controls at the dose of 80 mg/kg; type: functional; procedure, shortened: as §2
[12] = system: Mus musculus; assay: Percentage increase in the median time in days for the SW-620 treated tumor to reach a certain size compared to controls at the dose of 80 mg/kg; type: functional; procedure, shortened: as §2
[13] = system: Mus musculus; assay: Optimal value of the percentage reduction of the median treated SW-620 tumor weight compared to the median control tumor weight at the dose of 80 mg/kg; type: functional; procedure, shortened: as §3
[14] = system: Mus musculus; assay: Optimal value of the percentage reduction of the median treated NCI-H522 tumor weight compared to the median control tumor weight at the dose of 80 mg/kg; type: functional; procedure, shortened: as §3
[15] = system: Mus musculus; assay: Optimal value of the percentage reduction of the median treated COLO 205 tumor weight compared to the median control tumor weight at the dose of 200 mg/kg; type: functional; procedure, shortened: as §3
[16] = system: Mus musculus; assay: Percentage increase in the median time in days for the COLO 205 treated tumor to reach a certain size compared to controls at the dose of 200 mg/kg; type: functional; procedure, shortened: as §2

SMILES	IC50 [1]	IC50 [2]	IC50 [3]	further results
CCN1CC[C@@](O)(c2ccccc2)[C@H](C(=O)c2ccccc2)C1	20.1 µM	1070 nM	30.2 µM	
CCN1CC[C@@](O)(/C=C/c2ccc(Cl)c(Cl)c2)[C@H](C(=O)/C=C/c2ccc(Cl)c(Cl)c2)C1		400 nM	0.38 µM	
CCN(CC)CCC(=O)c1ccc(C)cc1	21.5 µM	2200 nM	26.3 µM	
CCN(CC)CCC(=O)c1ccc(OC)cc1	43.8 µM	1600 nM		
CCN1CC[C@@](O)(/C=C/c2ccc(OC)cc2)[C@H](C(=O)/C=C/c2ccc(OC)cc2)C1	25.6 µM	5000 nM		IC50 [4]: 8.31 µM
CC[N+]1(C)CC[C@@](O)(c2ccc(C)cc2)[C@H](C(=O)c2ccc(C)cc2)C1 (stereo partly drawn)		2100 nM	50.1 µM	
CCN(CC)CCC(=O)/C=C/c1ccc(OC)cc1	44.3 µM	670 nM		
CCN1CC[C@@](O)(c2ccc(O)cc2)[C@H](C(=O)c2ccc(O)cc2)C1	9.75 µM	1400 nM	20.9 µM	
CCN(CC)CCC(=O)/C=C/c1ccc(Cl)cc1	41 µM	300 nM		
CCN1CC[C@@](O)(/C=C/c2ccc(C)cc2C)[C@H](C(=O)/C=C/c2ccc(C)cc2C)C1	20.9 µM	2590 nM		
CCN1CC[C@@](O)(/C=C/c2ccccc2)[C@H](C(=O)/C=C/c2ccccc2)C1	5.3 µM	1400 nM	2.75 µM	
CC[N+]1(C)CC[C@@](O)(c2ccccc2)[C@H](C(=O)c2ccccc2)C1 (stereo partly drawn)		1300 nM		
CCN(CC)CCC(=O)/C=C/c1ccc(Cl)c(Cl)c1	61.2 µM	390 nM	3.8 µM	
N[C@@H](Cc1ccc(N(CCCl)CCCl)cc1)C(=O)O			26.3 µM	
CC[N+]1(C)CC[C@@](O)(/C=C/c2ccccc2)[C@H](C(=O)/C=C/c2ccccc2)C1.[Br-] (stereo partly drawn)		2270 nM	8.31 µM	ILS at 16.8 mg/kg [5]: 14%; ILS at 25 mg/kg [6]: 5%; T/C [7]: 45%; ILS at 16.8 mg/kg [8]: 6%; T/C [9]: 43%; T/C [10]: 20%
CCN(CC)CCC(=O)c1ccc(Cl)cc1	36.9 µM	3200 nM		
CCN(CC)CCC(=O)c1ccc(Cl)c(Cl)c1	36.4 µM	310 nM	32.4 µM	
O=C(CCN1CCN(CCC(=O)c2ccccc2)CC1)c1ccccc1	9.71 µM	2840 nM		

SMILES	IC50 [1]	IC50 [2]	IC50 [3]	further results
CCN1CC[C@@](O)(c2ccc(Cl)cc2)[C@H](C(=O)c2ccc(Cl)cc2)C1	15.7 µM	5140 nM	83.2 µM	
CCN1CC[C@@](O)(/C=C/c2ccc(C)cc2)[C@H](C(=O)/C=C/c2ccc(C)cc2)C1.Cl	6.08 µM	2100 nM	5.01 µM	ILS at 80 mg/kg [11]: -2%; ILS at 80 mg/kg [12]: 9%; T/C [13]: 32%; T/C [14]: 23%; T/C [15]: 57%; ILS at 200 mg/kg [16]: 28%
CCN1CC[C@@](O)(/C=C/c2ccccc2C)[C@H](C(=O)/C=C/c2ccccc2C)C1	12.6 µM	1890 nM	2.46 µM	
CCN1CC[C@@](O)(/C=C/c2ccc(Cl)cc2)[C@H](C(=O)/C=C/c2ccc(Cl)cc2)C1	6.96 µM	1100 nM	25.7 µM	
O=C(/C=C/c1ccccc1)CCN1CCN(CCC(=O)/C=C/c2ccccc2)CC1	5.78 µM	620 nM	12 µM	
CC[N+]1(C)CC[C@@](O)(c2ccc(OC)cc2)[C@H](C(=O)c2ccc(OC)cc2)C1 (stereo partly drawn)		980 nM	10.2 µM	
CC[N+]1(C)CC[C@@](O)(c2ccc(Cl)c(Cl)c2)[C@H](C(=O)c2ccc(Cl)c(Cl)c2)C1 (stereo partly drawn)	33.6 µM	2300 nM	9.54 µM	
CCN(CC)CCC(=O)/C=C/c1ccccc1	25.7 µM	1700 nM	9.77 µM	
CC[N+]1(C)CC[C@@](O)(c2ccc(Cl)cc2)[C@H](C(=O)c2ccc(Cl)cc2)C1 (stereo partly drawn)		1500 nM	12.9 µM	
CCN1CC[C@@](O)(c2ccc(OC)cc2)[C@H](C(=O)c2ccc(OC)cc2)C1	13.5 µM	4170 nM	19.5 µM	
CCN(CC)CCC(=O)/C=C/c1ccc(C)cc1	52.9 µM	1100 nM		
CCN(CC)CC(C)(C)C(=O)/C=C/c1ccc(Cl)cc1	6.39 µM	2200 nM		
CCN(CC)CCC(=O)c1ccccc1	20.3 µM	2600 nM	25.1 µM	
CCN1CC[C@@](O)(c2ccc(C)cc2)[C@H](C(=O)c2ccc(C)cc2)C1	38.2 µM	8600 nM	25.1 µM	
CC[N+]1(C)CC[C@@](O)(/C=C/c2ccc(Cl)c(Cl)c2)[C@H](C(=O)/C=C/c2ccc(Cl)c(Cl)c2)C1 (stereo partly drawn)	21.4 µM	640 nM	2.19 µM	
CC[N+]1(C)CC[C@@](O)(/C=C/c2ccc(C)cc2)[C@H](C(=O)/C=C/c2ccc(C)cc2)C1 (stereo partly drawn)	13.8 µM	620 nM		
CCN1CC[C@@](O)(c2ccc(Cl)c(Cl)c2)[C@H](C(=O)c2ccc(Cl)c(Cl)c2)C1		3110 nM	16.6 µM	
